Paper PMC3245783 (Nature neuroscience, 2011)

Legend:
[1] = tested on: formalin-induced nocifensive behavior; assay: Formalin-induced pain behavior in mice; assay type: in vivo, mouse; settings: formalin test, antagonist 1 mg-kg^-1, i.p.
In short: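 Mice get intraplantar 5% formalin (20 μL). Nocifensive behaviour is scored in phase I (0–5 min) and phase II (5–45 min). Test compound is given i.p. at 0.01–1 mg-kg−1. In the antagonism arm, CB1, CB2 and TRPV-1 antagonists are each given at 1 mg-kg−1 i.p. Six mice per group; mean±SEM; two-way ANOVA with Bonferroni versus vehicle-injected controls.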

[2] = target: T1, FLAT-expressing Hek293 cells (Rattus norvegicus, UniProt P97612, DEL9-76); assay: [3H]-anandamide accumulation in FLAT-expressing Hek293 cells; assay type: cell-based
T1 sequence (P97612 with tags, fused parts or gaps DEL9-76): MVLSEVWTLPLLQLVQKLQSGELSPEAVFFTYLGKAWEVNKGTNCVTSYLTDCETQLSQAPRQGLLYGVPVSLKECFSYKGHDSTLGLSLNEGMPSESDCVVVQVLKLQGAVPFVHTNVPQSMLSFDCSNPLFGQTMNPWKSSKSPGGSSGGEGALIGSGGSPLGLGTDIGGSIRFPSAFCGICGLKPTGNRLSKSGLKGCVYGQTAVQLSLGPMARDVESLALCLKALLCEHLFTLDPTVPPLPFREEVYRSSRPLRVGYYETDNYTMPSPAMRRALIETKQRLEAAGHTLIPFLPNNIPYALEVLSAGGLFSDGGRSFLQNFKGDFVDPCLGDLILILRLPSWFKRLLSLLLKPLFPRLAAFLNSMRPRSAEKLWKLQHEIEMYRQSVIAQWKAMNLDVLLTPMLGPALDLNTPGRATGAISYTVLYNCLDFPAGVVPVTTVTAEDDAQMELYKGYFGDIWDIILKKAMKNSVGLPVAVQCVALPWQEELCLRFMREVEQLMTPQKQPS

Compound	effect of antagonist on antinociceptive actions of systemic ARN272 [1]	effect on [3H]-anandamide accumulation ([2]; FLAT-expressing Hek293 cells)	also measured
CC(C)(C)c1ccc(/C=C/C(=O)Nc2ccc3c(c2)OCCO3)cc1 [AMG9810]	ineffective	–	–
CCCCCCCC/C=C\CCCCCCCC(=O)N[C@H](CO)Cc1ccc(O)cc1 [OMDM-1]	–	prevented	–
CCCCCC=CCC=CCC=CCC=CCCCC(=O)Nc1ccc(O)cc1 [AM404, N-(4-hydroxyphenyl)-eicosa-5,8,11,14-tetraenamide]	–	–	IC50 [2]: 4 µM
CCCCC/C=C\C/C=C\C/C=C\C/C=C\CCCC(=O)NCCO [anandamide, N-arachidonoylethanolamine]	–	–	effect on [3H]-anandamide accumulation ([2]; non-radioactive anandamide 100 μM): prevented
CCCCC/C=C\C/C=C\C/C=C\C/C=C\CCCC(=O)Nc1ccc(O)cc1C [VDM11]	–	prevented	–
Cc1c(C(=O)NN2CCCCC2)nn(-c2ccc(Cl)cc2Cl)c1-c1ccc(I)cc1 [AM251]	suppressed	–	–
COc1ccc(C(=O)c2c(C)n(CCN3CCOCC3)c3cc(I)ccc23)cc1 [AM630]	ineffective	–	–
CCCCC/C=C\C/C=C\C/C=C\C/C=C\CCCC(=O)NCc1ccoc1 [UCM707]	–	prevented	–
